Test results from ChEMBL document CHEMBL1649302, “New small-molecule inhibitor class targeting human immunodeficiency virus type 1 virion maturation” (Antimicrob Agents Chemother, 2009).
Calls of active or inactive are those of the source. The calls are words filed in the database; no cut-off is given here.

Key:
[1] = test system: Human immunodeficiency virus 1; experiment: Antiviral activity against HIV1 NL4-3 infected in human MT2 cells assessed as protection against virus-induced cytopathogenicity after 6 days by XTT assay; assay type: functional, organism-based; settings: Human immunodeficiency virus 1, NL4-3, MT2, 144 h
Summary of the method: (§1)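 Host cells were infected with NL4-3 or IIIB (MOI 0.08) or RF (MOI 0.025–0.819) and seeded at 2 × 10⁴/well onto half-log compound dilutions. After 6 days, XTT/PMS was added for 4 h and formazan was read at 450 nm. EC50 was the concentration giving 50% of the formazan of uninfected, compound-free cells.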

[2] = test system: Human immunodeficiency virus 1; experiment: Antiviral activity against HIV1 Ba-L infected in human PM1 cells assessed as inhibition of viral p24 antigen production after 5 days; assay type: functional, organism-based; settings: Human immunodeficiency virus 1, Ba-L, PM1, 120 h
Summary of the method: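 PM1 cells (NL4-3, Ba-L) or MT-2 cells (92HT594, 92HT599) were infected at MOI 0.16 for 2 h and washed. They were plated at 1 × 10⁴ cells/well (2 × 10⁵/ml) onto half-log compound dilutions. Supernatant p24 was quantified by ELISA at day 5. EC50 was the concentration giving a 50% decrease versus infected, compound-free cells.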

[3] = test system: Human immunodeficiency virus 1; experiment: Antiviral activity against HIV1 RF infected in human CEM-SS cells assessed as protection against virus-induced cytopathogenicity after 6 days by XTT assay; assay type: functional, organism-based; settings: Human immunodeficiency virus 1, RF, 144 h; summary of the method: as §1
[4] = Cytotoxicity against human CEM-SS cells after 6 days by XTT assay; assay type: cell-based
Summary of the method: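 Uninfected cells were incubated with half-log compound dilutions for 6 days, then given XTT/PMS for 4 h and read at 450 nm. CC50 was the concentration reducing formazan to 50% of uninfected, compound-free cells. Values are means ± SD from 3–5 experiments or individual values.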

[5] = Therapeutic index, ratio of CC50 for human MT2 cells to EC50 for HIV1 92HT599 infected in human MT2 cells; assay type: cell-based; settings: read-out: TI
Summary of the method: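 TI was the mean CC50 (XTT, uninfected MT-2) divided by the mean EC50, determined for each cell line in each experiment.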

[6] = test system: Human immunodeficiency virus 1; experiment: Selectivity ratio of EC50 for HIV1 harboring capsid I201V mutant protein infected in human HeLa cells to EC50 for wild type HIV1 infected in human HeLa cells; assay type: functional
Summary of the method: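 MT-2 cells were infected for 2 h with wild-type NL4-3 or recombinant NL4-3 carrying CA I201V or SP1 A1V. They were then cocultured with HeLa CD4 LTR/beta-Gal indicator cells in serially diluted compound. Beta-gal reporter was read after 4 days. EC50s are means ± SD of 3–6 experiments. Fold change is mutant EC50 divided by wild-type EC50.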

[7] = test system: Human immunodeficiency virus 1; experiment: Antiviral activity against HIV1 harboring capsid I201V mutant protein assessed as inhibition of virion maturation-associated CA/SP1 processing; assay type: functional, organism-based
Summary of the method: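 HEK 293 cells were transfected with pNL4-3 CAI201V, pNL4-3 or mock, with or without compound at various concentrations, and supernatants collected 72 h later. Supernatants were clarified at 200 × g, and virions pelleted through a 20% sucrose–PBS cushion (20,000 × g, 3 h, 4°C) and lysed. Proteins were run on 4–12% Bis-Tris/MOPS gels and immunoblotted with anti-p24 (1:1,000) to detect CA/SP1 p25 versus p24.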

[8] = test system: Human immunodeficiency virus 1; experiment: Antiviral activity HIV1 WEJO infected in human PBMC after 7 days by scintillation counting; assay type: functional, organism-based; settings: Human immunodeficiency virus 1, WEJO, 168 h
Summary of the method: (§2)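 Fresh PBMCs from HIV/HBV-seronegative donors were PHA-stimulated (4 μg/ml, 48–72 h) and kept with IL-2 (20 U/ml), with at least two donors pooled. Cells were seeded at 5 × 10⁴/well and infected (final MOI ≅0.1) with nine compound concentrations in triplicate wells. After 7 days, reverse transcriptase activity was measured in cell-free supernatant.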

[9] = test system: Human immunodeficiency virus 1; experiment: Antiviral activity HIV1 91US005 infected in human PBMC after 7 days by scintillation counting; assay type: functional, organism-based; settings: Human immunodeficiency virus 1, 91US005, 168 h; summary of the method: as §2
[10] = test system: Human immunodeficiency virus 1; experiment: Antiviral activity HIV1 92BR017 infected in human PBMC after 7 days by scintillation counting; assay type: functional, organism-based; settings: Human immunodeficiency virus 1, 92BR017, 168 h
Summary of the method: (§3)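 PBMCs came from buffy coats pooled from 3–4 seronegative donors, were PHA-stimulated (1.5 μg/ml, 3 days) and frozen. Thawed cells were infected 1 h at 37°C with virus input set by TCID50, then pelleted and resuspended in IL-2 (10 ng/ml). They were plated at 4 × 10⁵ cells/ml onto compounds for 7 days at 37°C. Supernatant RT activity was measured by Quan-T-RT scintillation assay.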

[11] = test system: Human immunodeficiency virus 1; experiment: Antiviral activity HIV1 92US072 infected in human PBMC after 7 days by scintillation counting; assay type: functional, organism-based; settings: Human immunodeficiency virus 1, 92US072, 168 h; summary of the method: as §2
[12] = test system: Human immunodeficiency virus 1; experiment: Antiviral activity HIV1 93BR021 infected in human PBMC after 7 days by scintillation counting; assay type: functional, organism-based; settings: Human immunodeficiency virus 1, 93BR021, 168 h; summary of the method: as §2
[13] = test system: Human immunodeficiency virus 1; experiment: Antiviral activity HIV1 CMU06 infected in human PBMC after 7 days by scintillation counting; assay type: functional, organism-based; settings: Human immunodeficiency virus 1, CMU06, 168 h; summary of the method: as §3
[14] = Therapeutic index, ratio of CC50 for human PBMC to EC50 for HIV1 92BR014 infected in human PBMC; settings: read-out: TI
Summary of the method: (§4)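 PHA-stimulated (4 μg/ml, 48 to 72 h) PBMCs pooled from at least two seronegative donors, kept with 20 U/ml IL-2, plated at 5 × 10⁴ cells/well. Infected with clinical isolate (final MOI ≅0.1) alongside nine compound concentrations in triplicate wells, 7 days. Supernatant reverse transcriptase activity measured. TI is mean PBMC CC50 divided by mean EC50.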

[15] = Therapeutic index, ratio of CC50 for human PBMC to EC50 for HIV1 92BR017 infected in human PBMC; settings: read-out: TI
Summary of the method: (§5)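 Frozen PHA-stimulated (1.5 μg/ml, 3 days) buffy-coat PBMCs pooled from three or four seronegative donors. Infected with a TCID50-based virus input per 10⁶ cells for 1 h at 37°C, then pelleted and resuspended in 10 ng/ml IL-2. Plated at 4 × 10⁵ cells/ml on compound dilutions for 7 days at 37°C. Supernatant RT measured by Quan-T-RT. TI is mean CC50 divided by mean EC50.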

[16] = Therapeutic index, ratio of CC50 for human PBMC to EC50 for HIV1 92BR030 infected in human PBMC; settings: read-out: TI; summary of the method: as §4
[17] = Therapeutic index, ratio of CC50 for human PBMC to EC50 for HIV1 92HT599 infected in human PBMC; settings: read-out: TI; summary of the method: as §5
[18] = Therapeutic index, ratio of CC50 for human PBMC to EC50 for HIV1 92TH026 infected in human PBMC; settings: read-out: TI; summary of the method: as §4
[19] = Therapeutic index, ratio of CC50 for human PBMC to EC50 for HIV1 92US072 infected in human PBMC; settings: read-out: TI; summary of the method: as §4
[20] = Therapeutic index, ratio of CC50 for human PBMC to EC50 for HIV1 93BR023 infected in human PBMC; settings: read-out: TI; summary of the method: as §4
[21] = Therapeutic index, ratio of CC50 for human PBMC to EC50 for HIV1 93TH074 infected in human PBMC; settings: read-out: TI; summary of the method: as §5
[22] = Therapeutic index, ratio of CC50 for human PBMC to EC50 for HIV1 96USHIPS7 infected in human PBMC; settings: read-out: TI; summary of the method: as §4

Q: For `CC(C)(C)c1ccc(C(Cn2cccc(C(F)(F)F)c2=O)NC2Cc3ccccc3C2)cc1` (configuration not stated), which EC50 [1] is on record?
A: 360 nM

Q: What about the EC50 [2] of the same molecule?
A: 5.3 µM

Q: And the EC50 [3]?
A: > 20 µM

Q: And the CC50 at 144 h [4]?
A: 20 µM

Q: And the selectivity ratio [5]?
A: 90

Q: What about the “Ratio EC50” value [6] of the same molecule?
A: >49

Q: What about the inhibition [7] of the same molecule?
A: inactive

Q: What about the EC50 [8] of the same molecule?
A: 1500 nM

Q: And the EC50 [9]?
A: > 17 µM

Q: And the EC50 [10]?
A: 120 nM

Q: What about the EC50 [11] of the same molecule?
A: 5 nM

Q: And the EC50 [12]?
A: 40 nM

Q: And the EC50 [13]?
A: 1200 nM

Q: And the selectivity ratio [14]?
A: 2

Q: What about the selectivity ratio [15] of the same molecule?
A: 142

Q: And the selectivity ratio [16]?
A: < 1

Q: What about the selectivity ratio [17] of the same molecule?
A: 12

Q: What about the selectivity ratio [18] of the same molecule?
A: < 1

Q: What about the selectivity ratio [19] of the same molecule?
A: 3400

Q: What about the selectivity ratio [20] of the same molecule?
A: < 1

Q: And the selectivity ratio [21]?
A: 142

Q: What about the selectivity ratio [22] of the same molecule?
A: < 1
